Experimental data from PubChem BioAssay AID488775 (The Scripps Research Institute Molecular Screening Center, 2010).
The source made the active and inactive calls.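 Rule for the calls: active = inhibition of the reporter signal above 10%; inactive = the rest.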

Test system: GAL4DBD-VP16 transactivation domain fusion (Human herpesvirus 1 VP16)
Assay: suppression of VP16-driven UAS luciferase – cell-based, luminescence, HEK293T, powder samples, counter-screen for LRH1 inverse agonist project, confirmation (AID 488775)
Settings: HEK293T GAL4-VP16 UAS-luciferase reporter, 18-24 h; at 5 µM; stronger effect = higher value
In short: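 assay system = HEK293T cells with GAL4–VP16 fusion and UAS-luciferase reporter | compound = one dose, 5 µM nominal | signal = luminescence from luciferase | read-out = percent inhibition from averaged fold change relative to DMSO vehicle wells | control set = DMSO vehicle-treated cells as reference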

| Compound | inhibition |
| --- | --- |
| CCn1c(=O)cc(N2CCN(c3cccc(Cl)c3)CC2)[nH]c1=O | 5% (inactive) |
| Cc1ccc(C)n1CCN1CCN(c2cc(=O)n(C3CCCCC3)c(=O)[nH]2)CC1 | 17% |
| O=c1cc(N2CCN(c3cccc(Cl)c3)CC2)[nH]c(=O)[nH]1 | 3% (inactive) |
| O=c1cc(N2CCOCC2)[nH]c(=O)n1C1CCCCC1 | 9% (inactive) |
| CCN1CCN(c2cc(=O)n(C3CCCCC3)c(=O)[nH]2)CC1 | 0% (inactive) |
| C=CCN1CCN(c2cc(=O)n(C3CCCCC3)c(=O)[nH]2)CC1 | -48% (inactive) |
| COC(=O)C1CCN(c2cc(=O)n(C3CCCCC3)c(=O)[nH]2)CC1 | -12% (inactive) |
| O=c1cc(N2CCCCC2)[nH]c(=O)n1C1CCCCC1 | 0% (inactive) |
| O=c1cc(N2CCC(Cc3ccccc3)CC2)[nH]c(=O)n1C1CCCCC1 | 26% |
| CCn1c(=O)cc(N2CCN(C(=O)c3ccco3)CC2)[nH]c1=O | 0% (inactive) |
| O=C(c1ccco1)N1CCN(c2cc(=O)n(C3CCCCC3)c(=O)[nH]2)CC1 | 17% |
| O=c1cc(N2CCN(c3cccc(C(F)(F)F)c3)CC2)n(Cc2ccccc2)c(=O)n1C1CCCCC1 | -1% (inactive) |
| CCn1c(=O)cc(N2CCN(c3ccccc3)CC2)[nH]c1=O | -7% (inactive) |
| CC(C)Cn1c(=O)cc(N2CCN(c3cccc(C(F)(F)F)c3)CC2)[nH]c1=O | 8% (inactive) |
| CCn1c(=O)cc(N2CCN(c3ccc(F)cc3)CC2)[nH]c1=O | -7% (inactive) |
| O=c1cc(N2CCN(c3ccccc3)CC2)[nH]c(=O)n1Cc1ccc(F)cc1 | -5% (inactive) |
| Cn1c(=O)cc(N2CCN(c3cccc(Cl)c3)CC2)[nH]c1=O | -1% (inactive) |
| CCn1c(=O)cc(N2CCN(c3cccc(C(F)(F)F)c3)CC2)[nH]c1=O | 1% (inactive) |

| Compound | inhibition |
| --- | --- |
| O=c1cc(N2CCN(C3CCCCC3)CC2)[nH]c(=O)n1C1CCCCC1 | 0% (inactive) |
| CC1CCN(c2cc(=O)n(C3CCCCC3)c(=O)[nH]2)CC1 | 6% (inactive) |
| CCn1c(=O)cc(N2CCN(Cc3ccccc3)CC2)[nH]c1=O | -10% (inactive) |
| O=c1cc(N2CCN(c3cccc(C(F)(F)F)c3)CC2)[nH]c(=O)n1-c1ccccc1 | -3% (inactive) |
| O=c1cc(N2CCc3ccccc32)[nH]c(=O)n1C1CCCCC1 | -11% (inactive) |
| O=c1cc(N2CCN(Cc3ccc4c(c3)OCO4)CC2)[nH]c(=O)n1C1CCCCC1 | -5% (inactive) |
| C=CCn1c(=O)cc(N2CCN(c3cccc(C(F)(F)F)c3)CC2)[nH]c1=O | 1% (inactive) |
| CC1CCN(c2cc(=O)n(Cc3ccc(F)cc3)c(=O)[nH]2)CC1 | -7% (inactive) |
| O=c1cc(N2CCCC2)[nH]c(=O)n1C1CCCCC1 | -6% (inactive) |
| O=c1cc(N2CCN(CCN3CCOCC3)CC2)[nH]c(=O)n1C1CCCCC1 | 26% |
| O=c1cc(N2CCN(c3cccc(C(F)(F)F)n3)CC2)[nH]c(=O)n1C1CCCCC1 | 3% (inactive) |
| Cn1c(=O)cc(N2CCN(c3ccc(F)cc3)CC2)[nH]c1=O | -13% (inactive) |
| C=CCn1c(N2CCN(c3cccc(C(F)(F)F)c3)CC2)cc(=O)n(C2CCCCC2)c1=O | 20% |
| O=c1cc(N2CCN(C(c3ccccc3)c3ccccc3)CC2)[nH]c(=O)n1C1CCCCC1 | 11% (inactive) |
| N#CCn1c(N2CCN(c3cccc(C(F)(F)F)c3)CC2)cc(=O)n(C2CCCCC2)c1=O | 2% (inactive) |
| CCOC(=O)N1CCN(c2cc(=O)n(C3CCCCC3)c(=O)[nH]2)CC1 | -6% (inactive) |
| O=c1cc(N2CCN(c3cccc(C(F)(F)F)c3)CC2)[nH]c(=O)n1Cc1ccccc1 | 6% (inactive) |
| O=C(c1ccccc1)N1CCN(c2cc(=O)n(C3CCCCC3)c(=O)[nH]2)CC1 | 8% (inactive) |

Other lines, results leading:

| inhibition | Compound |
| --- | --- |
| -6% (inactive) | O=c1cc(N2CCN(c3cccc(C(F)(F)F)c3)CC2)[nH]c(=O)n1C1CCCCC1 |
| 1% (inactive) | O=c1cc(N2CCN(c3ccccc3Cl)CC2)[nH]c(=O)n1C1CCCCC1 |
| -7% (inactive) | O=c1cc(N2CCN(c3cccc(Cl)n3)CC2)[nH]c(=O)n1C1CCCCC1 |
| 1% (inactive) | COc1ccc(N2CCN(c3cc(=O)n(C4CCCCC4)c(=O)[nH]3)CC2)cc1 |
| 26% | O=c1cc(N2CCN(c3ccc(F)cc3F)CC2)[nH]c(=O)n1C1CCCCC1 |
| -4% (inactive) | O=c1cc(N2CCN(c3nccc4occc34)CC2)[nH]c(=O)n1C1CCCCC1 |
| -5% (inactive) | O=c1cc(N2CCN(c3ccc(C(F)(F)F)cc3)CC2)[nH]c(=O)n1C1CCCCC1 |
| 1% (inactive) | O=c1cc(N2CCN(c3cccc(Cl)c3)CC2)[nH]c(=O)n1C1CCCCC1 |
| -5% (inactive) | O=c1cc(N2CCN(c3cccc(Cl)c3Cl)CC2)[nH]c(=O)n1C1CCCCC1 |
| -27% (inactive) | O=c1cc(N2CCN(c3nc(-c4ccccc4)ns3)CC2)[nH]c(=O)n1C1CCCCC1 |
| 14% | O=c1cc(N2CCN(c3ccccc3C(F)(F)F)CC2)[nH]c(=O)n1C1CCCCC1 |
| -8% (inactive) | O=c1cc(N2CCN(c3ccccn3)CC2)[nH]c(=O)n1C1CCCCC1 |
| -9% (inactive) | O=c1cc(N2CCN(c3ccc(F)cc3)CC2)[nH]c(=O)n1C1CCCCC1 |
| -4% (inactive) | O=c1cc(N2CCN(c3cccc(Br)c3)CC2)[nH]c(=O)n1C1CCCCC1 |
| 0% (inactive) | Cc1ccc(Cl)cc1N1CCN(c2cc(=O)n(C3CCCCC3)c(=O)[nH]2)CC1 |
| 1% (inactive) | O=c1cc(N2CCN(c3cc(Cl)cc(Cl)c3)CC2)[nH]c(=O)n1C1CCCCC1 |
| -16% (inactive) | O=c1cc(N2CCN(c3ccccc3)CC2)[nH]c(=O)n1C1CCCCC1 |
| -6% (inactive) | Cc1cc(C)cc(N2CCN(c3cc(=O)n(C4CCCCC4)c(=O)[nH]3)CC2)c1 |
| 16% | O=c1cc(N2CCN(c3ncccc3Cl)CC2)[nH]c(=O)n1C1CCCCC1 |
| -4% (inactive) | O=c1cc(N2CCN(Cc3ccc(Cl)cc3)CC2)[nH]c(=O)n1C1CCCCC1 |
| -12% (inactive) | O=c1cc(N2CCN(c3cc(C(F)(F)F)ccn3)CC2)[nH]c(=O)n1C1CCCCC1 |
| 7% (inactive) | O=c1cc(N2CCN(c3ccnc4cc(Cl)ccc34)CC2)[nH]c(=O)n1C1CCCCC1 |
| 13% | O=c1cc(N2CCN(c3ncccc3C(F)(F)F)CC2)[nH]c(=O)n1C1CCCCC1 |
